Experimental data: PubChem BioAssay AID463111 (Johns Hopkins Ion Channel Center, 2010)
Among all 310,000 compounds or so, about 2,800 (0.9%) were called active.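 Rule for the calls: active = B-score of the integrated calcium signal more than 4 SD below the library mean, with starting fluorescence not abnormally high; inactive = the rest.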 The list comes from a sample in which actives are over-represented; it also holds similar structures and randomly drawn compounds. Residues, ends and D or L forms follow the SMILES beside them. *: point of attachment. Bz = O=C(c1ccccc1)*

Experiment: enhancers of RGS4 function in calcium signaling – cell-based, HEK293 M3R inducible RGS4, calcium flux, primary screen (AID 463111);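 for B-score: negative B-score means reduced calcium response which marks RGS4 activation or potentiation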
Conditions: HEK293 M3R/inducible RGS4, carbachol calcium flux Fluo4, at 10 µM; hits give low values
Method in brief: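 Test system: HEK293 cells with stable M3R and inducible RGS4; also added: carbachol at ECmax as muscarinic agonist stimulus; schedule: dye loading 30 min 37 °C, buffer rest 30 min RT; technique: kinetic calcium fluorescence imaging with Fluo4-AM dye, 2 µM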
With `O=C(N/N=C/c1cccc(O)c1)c1cc2c(ccc3ccccc32)o1` the B-score was “inactive”. In the case of `COc1ccc(OCc2cc(C(=O)N3CCCC3)no2)c2ccccc12`, the B-score is reported as -7 (active). With `O=C(NC(Cc1ccccc1)C(=O)N1CCCC1C(=O)O)c1ccccc1` (stereo not drawn) (Bz-Phe-Pro-OH; configuration not given here) the B-score was “inactive”. With `CCS(=O)(=O)Nc1ccc(C2=NN(S(=O)(=O)c3ccc(F)cc3)C(c3ccco3)C2)cc1` (stereo not given) the B-score was -7.77 (active). For `CN1C(=O)/C(=C/c2ccc(C(=O)NC3CCCC3)cc2)Oc2ccccc21`, the B-score was “inactive”. With `Cc1ccccc1CNC(=O)CCC(=O)N1Cc2ccccc2Oc2ncccc21` the B-score was “inactive”. In the case of `CCN1C(=O)[C@H]2[C@@H](c3ccc(C)cc3)N3C(=O)N(c4cccc(Br)c4)C(=O)[C@@]3(CC)[C@H]2C1=O`, the B-score is reported as “inactive”. In the case of `CCOC(=O)c1c(NC(=O)C2CC=CCC2C(=O)O)sc(C)c1CC` (stereo not given), the B-score is reported as “inactive”. With `CCC(c1nnnn1C1CCCC1)N1CCN(C(=O)c2ccco2)CC1` (stereo not given) the B-score was “inactive”. In the case of `O=C(CCN1C(=O)C2C3CCC(C3)C2C1=O)Nc1ccc(Cl)cc1Cl` (stereo not given), the B-score is reported as “inactive”. In the case of `Cc1cc(C)cc(C(=O)N(CCc2ccccc2)C2=CC3CCC(C2)N3C)c1` (stereo not given), the B-score is reported as “inactive”. For `CCc1ccc(C(=O)OCC(=O)NCC(F)(F)F)cc1`, the B-score was “inactive”. In the case of `CC(=O)c1ccc(OCC(O)CN2CCN(S(=O)(=O)c3cccc(Br)c3)CC2)cc1` (stereo not given), the B-score is reported as “inactive”. For `Cc1ccc(-c2cc(C(=O)Nc3nn[nH]n3)c3ccccc3n2)c(C)c1`, the B-score was “inactive”. With `CCCOc1ccc(C(=O)CCC(=O)OC(C)C(=O)Nc2ccc(NC(C)=O)cc2)cc1` (stereo not given) the B-score was “inactive”. For `CC1(C)C=C2[C@H]3CC[C@@H]4[C@@]5(C)CCC(=O)C(C)(C)[C@@H]5CC[C@@]4(C)[C@]3(C)CC[C@@]2(C(=O)O)CC1`, the B-score was -9.3 (active). For `COC(=O)c1ccc(CN2CCC(CO)(Cc3ccc(OC)cc3)CC2)cc1`, the B-score was -8.7 (active). In the case of `COCCCn1c(CCC(=O)O)ccc1-c1ccc(F)cc1`, the B-score is reported as “inactive”. In the case of `Cc1cc(C=O)c(C)n1-c1ccc(NC2CCCCC2)c([N+](=O)[O-])c1`, the B-score is reported as -7.21 (active). In the case of `CC(C)C(c1nnnn1C1CCCCC1)N1CCN(C(=O)c2ccco2)CC1` (stereo not given), the B-score is reported as “inactive”. For `Cc1ccc(SCC(=O)Nc2ccc3c(c2)OCCO3)cc1`, the B-score was “inactive”. With `CN(C)C(CNC(=O)c1cccc(S(=O)(=O)Nc2ccc(Br)cc2)c1)c1ccco1` (stereo not given) the B-score was “inactive”. In the case of `COc1cc(NC(=S)NCCSc2ccc(C)cc2)cc(OC)c1`, the B-score is reported as “inactive”. For `N/C(Cc1ccc([N+](=O)[O-])cc1)=N\OC(=O)COc1ccc2ccccc2c1`, the B-score was -7.23 (active). For `COc1ccc2[nH]cc(/C=C(/C#N)S(=O)(=O)c3ccccc3)c2c1`, the B-score was “inactive”. For `O=C(NCCCN1CCOCC1)c1cc2c(s1)CCC2`, the B-score was “inactive”. With `Cn1nc(C(F)(F)F)c(C(=O)Nc2cccc(C(F)(F)F)c2)c1SCc1ccc(Cl)cc1` the B-score was -10.4 (active). For `CCc1ccc(N2CC(O)=C(c3nc4ccccc4c(=O)[nH]3)C2=N)cc1`, the B-score was “inactive”. With `Cc1ccc(NC(=O)COc2coc(CN3CCc4ccccc4C3)cc2=O)cc1Cl` the B-score was “inactive”. In the case of `CCC(NC(=O)c1ccccc1NC(=O)c1ccccc1)C(=O)NNC(=O)CSc1nc2ccccc2o1` (stereo not given), the B-score is reported as “inactive”. With `c1ccc(-c2ccccc2OCCN2CCCCC2)cc1` the B-score was “inactive”. For `COc1ccc(NC(=O)c2sc3nc(C)nc(N4CCN(c5ccccn5)CC4)c3c2C)c(OC)c1`, the B-score was “inactive”. For `CCn1ncc(CNC(=O)C2(C)CC2(Br)Br)c1C` (stereo not given), the B-score was “inactive”. With `CCc1cccc(CC)c1NC(=O)COc1ccccc1C(=O)c1cc(C#N)c(=O)n(C2CCCCC2)c1` the B-score was “inactive”. For `Nc1nc(NC(=O)/C=C/c2ccc(F)cc2)nn1-c1ccccc1`, the B-score was “inactive”. With `O=C1Nc2ccc(Br)cc2/C1=N/N=C/C1=C(N2CCOCC2)C(=C\c2ccccc2)/CC1` the B-score was “inactive”. For `CC(CC(=O)Nc1ccc(F)cc1F)S(=O)(=O)c1ccc2c(c1)NC(=O)CO2` (stereo not given), the B-score was “inactive”. In the case of `FC(F)(F)c1cnc(Oc2ccccc2-c2nnc(-c3ccc(Cl)cc3)o2)c(Cl)c1`, the B-score is reported as “inactive”. For `CC1=C(C(=O)N(C)C)C(c2ccccc2OC(F)F)NC(=O)N1` (stereo not given), the B-score was “inactive”. For `COCCCNS(=O)(=O)c1cccc(S(=O)(=O)c2cccc(S(=O)(=O)NCCCOC)c2)c1`, the B-score was “inactive”. In the case of `COc1cccc(C(=O)N2CCCC(CCC(=O)NCc3ccc(F)c(F)c3)C2)c1` (stereo not given), the B-score is reported as “inactive”. With `COc1ccc(CC2(CO)CCN(Cc3cnn(C)c3)CC2)cc1` the B-score was “inactive”. For `CC(C)CN(C(=O)Cn1c(=O)cnc2ccccc21)C1CCS(=O)(=O)C1` (stereo not given), the B-score was “inactive”. With `O=C(Cn1c(N2CCN(C/C=C/c3ccccc3)CC2)nc2ccccc21)c1ccccc1` the B-score was -8 (active). In the case of `CCOC(=O)c1c(NC(=O)Cn2nc(C(F)(F)F)cc2C)sc2c1CCC2`, the B-score is reported as “inactive”. For `COCCCNC(=S)NC(=O)c1ccccc1`, the B-score was “inactive”. For `Cc1ccc(N2C(=O)CC(Nc3cccc4ccccc34)C2=O)cc1` (stereo not given), the B-score was -8.55 (active). For `Cc1cc(C)cc(C(=O)N2CCN=C2SCc2ccc([N+](=O)[O-])cc2)c1`, the B-score was -8.97 (active). In the case of `Cc1cc2oc3ccc(NCCC4CCCN4C)cc3c(=O)c2cc1C` (stereo not given), the B-score is reported as -9.61 (active). In the case of `COc1cccc(CNC(=O)CCC2CCCN(Cc3ccc(OC(F)F)cc3)C2)c1` (stereo not given), the B-score is reported as -12 (active). With `CCCCCN(C(=O)NC(=O)Nc1ccccc1OC)S(C)(=O)=O` the B-score was “inactive”. For `FC(F)(F)c1cccc(NC(=S)Nc2cccc(Cl)c2)c1`, the B-score was “inactive”. In the case of `CCOC(=O)c1ccc(-n2c(CCC(=O)O)ccc2-c2ccccc2)cc1`, the B-score is reported as “inactive”. For `COc1cccc(CNC(=O)CCC2CCCN(C(=O)c3ccc(F)c(Cl)c3)C2)c1` (stereo not given), the B-score was “inactive”. For `O=C(COC(=O)/C=C/c1ccc(S(=O)(=O)N2CCCCCC2)cc1)NCc1ccccc1Cl`, the B-score was “inactive”. In the case of `Cc1ccc(-c2nn(-c3ccccc3)cc2C(=O)NCCCN2CCCC2=O)cc1`, the B-score is reported as “inactive”. With `COCCNc1cc(-c2ccccc2)nc2cc(-c3cccc(F)c3)nn12` the B-score was -7.61 (active). In the case of `CCN(Cc1ccncc1)C(=O)CCc1ccccc1`, the B-score is reported as “inactive”. With `CN(C)CCCN1C(=O)CSC1c1ccc([N+](=O)[O-])cc1` (stereo not given) the B-score was “inactive”. For `O=C(NCCc1c[nH]c2ccccc12)c1cc2ccccc2oc1=O`, the B-score was “inactive”. With `Cc1ccc(C(=O)NCCN2CCOCC2)cc1C` the B-score was “inactive”. With `Cn1cnnc1Sc1ccc(CN2CCN(C3CCCC3)C(CCO)C2)o1` (stereo not given) the B-score was “inactive”. With `C=CCn1c(=N)n(CC(O)COc2ccc(OC)cc2)c2ccccc21` (stereo not given) the B-score was “inactive”. For `CC(C)c1ccc(/C=C2\NC(=O)NC2=O)cc1`, the B-score was -8.02 (active). With `O=C(Cc1ccc(F)cc1)N1CCN=C1SCc1cccc([N+](=O)[O-])c1` the B-score was “inactive”.
